Experiments:
[1] = tested on: Plasmodium yoelii; test: Antimalarial activity as reduced parasitaemia (%) against multidrug-resistant Plasmodium yoelii infected Swiss mice (Mus musculus) at 96 mg/kg peroral dose after 4 days; assay type: functional; set-up: scale not given: the % may be the effect or the level left; conditions: route oral
Summary of the method: (§1)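 Colony-bred Swiss mice (25 ± 1 g) inoculated with 1×10^6 parasitized RBC on day 0, five per dose group. Dosed orally in groundnut oil (0.1 ml), days 0–3, as two divided doses daily. Parasitaemia read from thin blood smears. Day-4 suppression = [(C−T)/C]×100 against the control group; 100% means parasites below the detection limit. β-Arteether was the positive control.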

[2] = tested on: Mus musculus; test: Survival of multidrug-resistant Plasmodium yoelii infected Swiss mice (Mus musculus) at 96 mg/kg, perorally after 28 days; assay type: ADME, organism-based; set-up: dose 96 mg/kg, route oral; conditions: in vivo, po, 672 h
Summary of the method: (§2)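 Swiss mice (25 ± 1 g) infected on day 0 with 1×10^6 parasitized RBC, five per dose. Given the drug orally in groundnut oil (0.1 ml), split into two daily doses on days 0–3. Parasitaemia followed by thin blood smears from day 4 to 28. Mice surviving beyond day 28 were scored as protected, expressed as the percent of treated mice. β-Arteether was the positive control.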

[3] = tested on: Plasmodium yoelii; test: Antimalarial activity as reduced parasitaemia (%) against multidrug-resistant Plasmodium yoelii infected Swiss mice (Mus musculus) at 48 mg/kg peroral dose after 4 days; assay type: functional; set-up: scale not given: the % may be the effect or the level left; conditions: route oral; summary of the method: as §1
[4] = tested on: Plasmodium yoelii; test: Antimalarial activity as reduced parasitaemia (%) against multidrug-resistant Plasmodium yoelii infected Swiss mice (Mus musculus) at 24 mg/kg peroral dose after 4 days; assay type: functional; set-up: scale not given: the % may be the effect or the level left; conditions: route oral
[5] = tested on: Mus musculus; test: Survival of multidrug-resistant Plasmodium yoelii infected Swiss mice (Mus musculus) at 48 mg/kg, perorally after 28 days; assay type: ADME, organism-based; set-up: dose 48 mg/kg, route oral; conditions: in vivo, po, 672 h; summary of the method: as §2

Compound | Activity [1] [%] | Activity [2] | Activity [3] [%] | Activity [4] [%] | Activity [5]
C=C(c1ccc(F)cc1)C1COC2(CC[C@@]3(C)C(CC[C@@H]4[C@@H]3CC[C@@]3(C)[C@H]4OCC34CC[C@@H](C)CO4)C2)OO1 (stereo partly specified) | 45.1 | Not Active | – | – | –
CCO[C@H]1O[C@@H]2O[C@@]3(C)CC[C@H]4[C@H](C)CC[C@@H]([C@H]1C)[C@@]24OO3 [ARTEMOTIL] | – | – | 100 | 100 | Active
C=C(c1ccc(Br)cc1)C1COC2(CC[C@@]3(C)C(CC[C@H]4[C@@H]5CC[C@H]([C@H](C)CCCC(C)C)[C@@]5(C)CC[C@@H]43)C2)OO1 (stereo partly specified) | 26.1 | Not Active | – | – | –
C=C(c1ccc(Cl)cc1)C1COC2(CC[C@@]3(C)C(CC[C@@H]4[C@@H]3CC[C@@]3(C)[C@H]4OCC34CC[C@@H](C)CO4)C2)OO1 (stereo partly specified) | 71.7 | Not Active | – | – | –
C=C(c1ccc(Br)cc1)C1COC2(CC[C@@]3(C)C(CC[C@H]4[C@@H]5CC[C@H](C(C)=O)[C@@]5(C)CC[C@@H]43)C2)OO1 (stereo partly specified) | 100 | – | 100 | – | –
C=C(c1ccc(C)cc1)C1COC2(CC[C@@]3(C)C(CC[C@H]4[C@@H]5CC[C@H]([C@H](C)CCCC(C)C)[C@@]5(C)CC[C@@H]43)C2)OO1 (stereo partly specified) | 27.4 | Not Active | – | – | –
C=C(c1ccccc1)C1COC2(CC[C@@]3(C)C(CC[C@@H]4[C@@H]3CC[C@]3(C)C([C@H](C)CCCC(C)C)CC[C@@H]43)C2)OO1 (stereo partly specified) | 73 | Not Active | – | – | –
C=C(c1ccc(F)cc1)C1COC2(CC[C@@]3(C)C(CC[C@H]4[C@@H]5CC[C@H]([C@H](C)CCCC(C)C)[C@@]5(C)CC[C@@H]43)C2)OO1 (stereo partly specified) | 14.8 | Not Active | – | – | –
C=C(c1ccc(F)cc1)C1COC2(CC[C@@]3(C)C(CC[C@H]4[C@@H]5CC[C@H](C(C)=O)[C@@]5(C)CC[C@@H]43)C2)OO1 (stereo partly specified) | 100 | – | 100 | – | –
C=C(c1ccc(OC)cc1)C1COC2(CC[C@@]3(C)C(CC[C@H]4[C@@H]5CC[C@H](C(C)=O)[C@@]5(C)CC[C@@H]43)C2)OO1 (stereo partly specified) | 100 | Active | 100 | – | –
C=C(c1ccc(OC)cc1)C1COC2(CC[C@@]3(C)C(CC[C@H]4[C@@H]5CC[C@H]([C@H](C)CCCC(C)C)[C@@]5(C)CC[C@@H]43)C2)OO1 (stereo partly specified) | 53.5 | Not Active | – | – | –
C=C(c1ccccc1)C1COC2(CC[C@@]3(C)C(CC[C@H]4[C@@H]5CC[C@H](C(C)=O)[C@@]5(C)CC[C@@H]43)C2)OO1 (stereo partly specified) | 100 | – | 100 | – | –
C=C(c1ccc(OC)cc1)C1COC2(CC[C@@]3(C)C(CC[C@@H]4[C@@H]3CC[C@@]3(C)[C@H]4OCC34CC[C@@H](C)CO4)C2)OO1 (stereo partly specified) | 36.1 | Not Active | – | – | –
C=C(c1ccc(Cl)cc1)C1COC2(CC[C@@]3(C)C(CC[C@H]4[C@@H]5CC[C@H]([C@H](C)CCCC(C)C)[C@@]5(C)CC[C@@H]43)C2)OO1 (stereo partly specified) | 43.4 | Not Active | – | – | –
C=C(c1ccc(Cl)cc1)C1COC2(CC[C@@]3(C)C(CC[C@H]4[C@@H]5CC[C@H](C(C)=O)[C@@]5(C)CC[C@@H]43)C2)OO1 (stereo partly specified) | 100 | – | 100 | – | –
C=C(c1ccc(C)cc1)C1COC2(CC[C@@]3(C)C(CC[C@@H]4[C@@H]3CC[C@@]3(C)[C@H]4OCC34CC[C@@H](C)CO4)C2)OO1 (stereo partly specified) | 50.7 | Not Active | – | – | –
C=C(c1ccc(C)cc1)C1COC2(CC[C@@]3(C)C(CC[C@H]4[C@@H]5CC[C@H](C(C)=O)[C@@]5(C)CC[C@@H]43)C2)OO1 (stereo partly specified) | 100 | – | 100 | – | –
